Reference: publication PMC8136437 (ACS chemical biology, 2020)

How the values were obtained:
[1] = tested on: Rat-2 cells expressing HCK-YF; experiment: Soft-agar colony-forming assay, Rat-2 fibroblasts transformed with HCK-YF; assay type: cell-based; settings: 1 μM A-419259, soft agar, two weeks
Outline: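 Rat-2 fibroblasts infected with 293T-produced retroviruses carrying the HCK-YF codon mutagenesis library, then G-418 selected. Cells plated in soft agar (semi-solid medium) with test compound at 1.0 μM, 5,000 cells per plate, selected two weeks. Picked colonies expanded in 2D without inhibitor, then re-assayed with test compound or DMSO carrier in triplicate. Colonies Wright-Giemsa stained and counted; mean ± SE.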

[2] = tested on: Rat-2 resistant clone 5-1 (HCK-YF mutant library); assay type: cell-based; settings: resistant clone 5-1, 1 μM A-419259 vs DMSO
HCK-T338H [3] = target: T1, HCK-T338H (Homo sapiens, UniProt P08631, T333H); experiment: HCK activation loop autophosphorylation; assay type: cell-based; settings: 293T cells, 100 and 1,000 nM A-419259
T1 sequence (P08631 22-526 T333H): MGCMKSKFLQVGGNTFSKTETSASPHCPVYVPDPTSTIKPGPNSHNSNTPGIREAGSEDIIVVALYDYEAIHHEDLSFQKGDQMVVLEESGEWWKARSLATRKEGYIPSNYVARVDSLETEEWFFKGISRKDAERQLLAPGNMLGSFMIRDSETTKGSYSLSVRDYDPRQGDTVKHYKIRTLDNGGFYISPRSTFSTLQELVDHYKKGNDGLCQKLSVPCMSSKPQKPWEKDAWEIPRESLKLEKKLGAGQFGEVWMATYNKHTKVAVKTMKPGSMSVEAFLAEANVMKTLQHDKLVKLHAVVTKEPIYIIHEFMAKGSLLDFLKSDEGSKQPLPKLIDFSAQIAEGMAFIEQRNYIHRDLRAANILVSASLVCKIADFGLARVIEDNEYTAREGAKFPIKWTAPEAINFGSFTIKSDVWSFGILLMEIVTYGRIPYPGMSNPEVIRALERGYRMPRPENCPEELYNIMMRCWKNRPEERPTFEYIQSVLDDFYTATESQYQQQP

HCK-T338M = HCK-T338M (Homo sapiens, UniProt P08631, T333M); experiment: HCK activation loop autophosphorylation; assay type: cell-based
Chain of HCK-T338M (P08631 22-526 T333M): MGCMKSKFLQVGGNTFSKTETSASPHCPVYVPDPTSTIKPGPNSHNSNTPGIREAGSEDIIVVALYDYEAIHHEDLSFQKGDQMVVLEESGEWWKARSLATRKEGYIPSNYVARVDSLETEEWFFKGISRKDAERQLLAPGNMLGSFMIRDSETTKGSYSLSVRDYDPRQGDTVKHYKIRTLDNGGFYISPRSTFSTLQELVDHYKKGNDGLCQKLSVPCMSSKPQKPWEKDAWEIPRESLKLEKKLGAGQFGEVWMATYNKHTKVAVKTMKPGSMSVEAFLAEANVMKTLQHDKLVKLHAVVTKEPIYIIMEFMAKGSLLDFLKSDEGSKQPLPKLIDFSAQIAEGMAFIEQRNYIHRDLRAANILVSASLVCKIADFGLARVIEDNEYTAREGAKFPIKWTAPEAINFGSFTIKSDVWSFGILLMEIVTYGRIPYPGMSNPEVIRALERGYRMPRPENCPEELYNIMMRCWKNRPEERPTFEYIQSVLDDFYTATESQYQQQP
Outline: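 Transfected human 293T cells expressing the mutant kinase were treated with the test compound at 0, 100 or 1000 nM, with DMSO as the no-inhibitor control. HCK was immunoprecipitated and immunoblotted for pY416 and total HCK, then detected with infrared-dye secondary antibodies. The pY416/HCK signal ratio was normalized to DMSO; mean ± SE of two independent experiments.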

[4] = tested on: TF-1/FLT3-ITD cells expressing HCK-T338H; experiment: Growth inhibition; assay type: cell-based, human
Outline: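 TF-1 cells made cytokine-independent by retroviral FLT3-ITD transduction, then retrovirally transduced with wild-type or mutant HCK. Each population exposed to a wide range of test compound concentrations; viability read by Cell Titer-Blue. Each point in triplicate, normalized to DMSO (no inhibitor) control, plotted as mean ± SE. IC50 estimated by nonlinear regression fit of concentration-response curves.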

HCK-T338H [5] = target: T1, HCK-T338H; experiment: HCK activation loop autophosphorylation; assay type: cell-based
Outline: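 GM-CSF-dependent TF-1 cells were made cytokine-independent by retroviral FLT3-ITD, then retrovirally transduced with mutant HCK. For kinase activity, cells were exposed to 0, 30, 100 or 300 nM test compound; HCK was immunoprecipitated and blotted for pY416 and total HCK (3 independent experiments, normalized to DMSO). IC50: Cell Titer-Blue viability across a concentration range, triplicate, DMSO-normalized, nonlinear regression.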

[6] = tested on: Philadelphia chromosome-positive CML cells; settings: at concentrations that did not directly inhibit BCR-ABL; cited from earlier work
[7] = tested on: AML patient-derived xenografts; settings: oral administration; cited from earlier work
[8] = target: kinome panel (HCK, other SRC-family members, FLT3 and other Class III receptor tyrosine kinases); settings: KINOMEscan; cited from earlier work

- resistance of HCK-T338M autophosphorylation to A-419259 (HCK-T338M; 293T cells, 100 nM A-419259): complete resistance
- resistance of HCK-T338M autophosphorylation to A-419259 (HCK-T338M; 293T cells, 1,000 nM A-419259): partial resistance
- Tyr416 phosphorylation of HCK-T338H in the presence of A-419259 (HCK-T338H [5]; TF-1/FLT3-ITD cells, concentrations up to 100 nM): remained phosphorylated on Tyr416
- IC50 (HCK-T338H [5]; read-out: IC50, kinase inhibition, TF-1/FLT3-ITD cells expressing HCK-T338H): ~100 nM
Compound: CN1CCN(C2CCC(n3cc(-c4ccc(Oc5ccccc5)cc4)c4c(N)ncnc43)CC2)CC1 (stereo not shown) [A-419259]
- colony formation by control cells expressing HCK-YF [1]: completely blocked colony formation
- colony formation in the presence vs absence of A-419259 [2]: equal numbers of colonies in the presence or absence of A-419259
- activation loop phosphorylation (pY416) of HCK-T338H (HCK-T338H [3]): no change in activation loop phosphorylation
- sensitivity of TF-1/FLT3-ITD cells to growth inhibition ([4]; HCK-T338H expression vs wild-type HCK): reduced sensitivity
- shift in the IC50 for growth suppression ([4]; HCK-T338H vs wild-type HCK in TF-1/FLT3-ITD cells): 2 fold
- IC50 ([4]; read-out: IC50, growth suppression, TF-1/FLT3-ITD cells expressing HCK-T338H): ~100 nM
- growth arrest and apoptosis of CML cells [6]: induced growth arrest and apoptosis
- activity in mice bearing AML patient-derived xenografts [7]: potent activity
- kinase specificity profile [8]: remarkably narrow specificity profile
